Laboratory results: PMC5600292 (Biochimica et biophysica acta, 2017)

Columns and labels:
Type in all cases: biochemical
[1] = target: human recombinant thrombin W215A/E217A (WE) (Homo sapiens, UniProt P00734, E592A/W590A); assay: HPLC-based kinetic assay of FXIII AP hydrolysis, W215A/E217A
Summary of the method: (§1)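 Synthetic Ac-/-NH2 FXIII (28–41) AP peptides (V34, L34, F34, W34, Y34) were used at 75–2500 µM final in 50 mM H3PO4, 100 mM NaCl, 0.1% PEG, pH 7.4, 25 °C. Recombinant human thrombin (6 nM–1 µM) started the reaction; aliquots were quenched with 12.5% H3PO4, keeping hydrolysis below 17% in 30 min. The (28–37) product was quantified by RP-HPLC against calibration curves. Initial velocities were fitted to V = Vmax/(1+Km/[S]), kcat taken from thrombin concentration, in triplicate.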

[2] = target: human recombinant thrombin W215A (Homo sapiens, UniProt P00734, W590A); assay: HPLC-based kinetic assay of FXIII AP hydrolysis, W215A thrombin
Summary of the method: as §1

[3] = target: human recombinant thrombin L99A (Homo sapiens, UniProt P00734, L459A); assay: HPLC-based kinetic assay of FXIII AP hydrolysis, L99A thrombin
Summary of the method: as §1

[4] = target: human recombinant thrombin wild-type (WT) (Homo sapiens, UniProt P00734); assay: HPLC-based kinetic assay of thrombin-catalyzed hydrolysis of FXIII; settings: WT IIa, pH 7.4, 25 °C, average of at least three independent experiments ± SEM
Summary of the method: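 Recombinant human thrombin hydrolysed acetylated, amidated FXIII (28–41) activation peptides with V, L, F, W or Y at position 34 (final 75–2500 µM). Reactions ran at 25 °C in 50 mM H3PO4, 100 mM NaCl, 0.1% PEG, pH 7.4, with 6 nM–1 µM thrombin, and kept <17% hydrolysis in 30 min. Timed aliquots were quenched with 12.5% H3PO4. The (28–37) product was quantified by C18 RP-HPLC against calibration curves, giving initial velocities. These were fit to V = Vmax/(1 + Km/[S]), and kcat came from thrombin concentration. Runs were in triplicate.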

[5] = target: human recombinant thrombin I174A (Homo sapiens, UniProt P00734, I542A); assay: HPLC-based kinetic assay of FXIII AP hydrolysis, I174A thrombin
Summary of the method: as §1

[6] = target: human recombinant thrombin W60dA (Homo sapiens, UniProt P00734, W413A); assay: HPLC-based kinetic assay of FXIII AP hydrolysis, W60dA thrombin; settings: W60dA IIa, pH 7.4, 25 °C, average of at least three independent experiments ± SEM
Summary of the method: as §1

[7] = WE (W215A/E217A) IIa, HPLC assay, pH 7.4, 25 °C, average of at least three independent experiments ± SEM, SEM
[8] = W215A IIa, HPLC assay, pH 7.4, 25 °C, average of at least three independent experiments ± SEM, SEM
[9] = L99A IIa, HPLC assay, pH 7.4, 25 °C, average of at least three independent experiments ± SEM, SEM
[10] = I174A IIa, HPLC assay, pH 7.4, 25 °C, average of at least three independent experiments ± SEM, SEM

## Ac-TVELQGWVPRGVNL-NH2 [FXIII (28–41) W34 AP]
[1]; WE (W215A/E217A) IIa, HPLC assay, pH 7.4, 25 °C, average of at least three independent experiments ± SEM
  kcat/Km: 270 ± 35 M⁻¹ s⁻¹
[1]; [7]
  Km: 1280 ± 161 µM
  kcat: 0.35 ± 0.03 s⁻¹
[1]; WE thrombin, current work
  fold decrease in Km over WT thrombin: 2 fold
[2]; W215A IIa, HPLC assay, pH 7.4, 25 °C, average of at least three independent experiments ± SEM
  kcat/Km: 5600 ± 340 M⁻¹ s⁻¹
[2]; [8]
  Km: 1030 ± 57 µM
  kcat: 5.76 ± 0.14 s⁻¹
[2]; W215A thrombin, current work
  fold decrease in Km over WT thrombin: 2 fold
[3]; L99A IIa, HPLC assay, pH 7.4, 25 °C, average of at least three independent experiments ± SEM
  kcat/Km: 3200 ± 490 M⁻¹ s⁻¹
[3]; [9]
  Km: 719 ± 97 µM
  kcat: 2.3 ± 0.17 s⁻¹
[3]; L99A thrombin, current work
  fold decrease in kcat relative to WT thrombin: 3 fold
[4]
  kcat/Km: 12000 ± 1200 M⁻¹ s⁻¹
[4]; SEM
  Km: 637 ± 56 µM
  kcat: 7.62 ± 0.3 s⁻¹
[5]; I174A IIa, HPLC assay, pH 7.4, 25 °C, average of at least three independent experiments ± SEM
  kcat/Km: 54000 ± 5500 M⁻¹ s⁻¹
[5]; [10]
  Km: 256 ± 24 µM
  kcat: 13.9 ± 0.52 s⁻¹
[5]; I174A thrombin, current work
  fold increase in kcat relative to WT thrombin: 2 fold
  fold increase in kcat/Km relative to WT thrombin: 4.5 fold
[6]
  kcat/Km: 1200 ± 120 M⁻¹ s⁻¹
[6]; SEM
  Km: 976 ± 89 µM
  kcat: 1.21 ± 0.05 s⁻¹
